Measured values published in ChEMBL document CHEMBL4325893, “Synthesis and antibacterial profiles of targeted triclosan derivatives” (2019).
In brackets after ≈: the same amount, converted by molar mass.

Legend:
Aeromonas hydrophila = test: Antibacterial activity against Aeromonas hydrophila OCC 778 after 18 hrs; type: functional; conditions: OCC 778, 18 h
In short: (§1)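 Broth microdilution in Nutrient Broth No. 2; stocks in ethanol diluted to 0.01–128 µg/ml (triclosan) or 0.25–256 µg/ml (glycosides). Overnight 37 °C NB2 cultures diluted 1 in 10^4 in saline and added to the dilutions. Incubation at 37 °C with agitation, OD read every 15 min; MIC is the lowest concentration preventing any OD rise after 18 h.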

Citrobacter freundii [1] = test: Antibacterial activity against Citrobacter freundii OCC 851 after 18 hrs; type: functional; conditions: OCC 851, 18 h; in short: as §1
Cronobacter sakazakii = test: Antibacterial activity against Cronobacter sakazakii 29544 after 18 hrs; type: functional; conditions: Cronobacter sakazakii, 29544, 18 h; in short: as §1
Klebsiella aerogenes [2] = test: Antibacterial activity against Enterobacter aerogenes ATCC 13048 after 18 hrs; type: functional; conditions: ATCC 13048, 18 h; in short: as §1
[3] = Antibacterial activity against Enterobacter cloacae ATCC 13047 after 18 hrs; type: functional, Enterobacter cloacae subsp. cloacae; conditions: ATCC 13047, 18 h; in short: as §1
Escherichia coli [4] = test: Antibacterial activity against Escherichia coli ATCC 8739 after 18 hrs; type: functional; conditions: ATCC 8739, 18 h; in short: as §1
Escherichia coli [5] = test: Antibacterial activity against Escherichia coli ATCC 10536 after 18 hrs; type: functional; conditions: ATCC 10536, 18 h; in short: as §1
Escherichia coli [6] = test: Antibacterial activity against Escherichia coli ATCC 11775 after 18 hrs; type: functional; in short: as §1
Escherichia coli [7] = test: Antibacterial activity against Escherichia coli ATCC 25922 after 18 hrs; type: functional; conditions: ATCC 25922, 18 h; in short: as §1
Escherichia coli [8] = test: Antibacterial activity against Escherichia coli ATCC 35218 after 18 hrs; type: functional; conditions: ATCC 35218, 18 h; in short: as §1
Escherichia coli [9] = test: Antibacterial activity against Escherichia coli 700728 after 18 hrs; type: functional; conditions: Escherichia coli, 700728, 18 h; in short: as §1
Escherichia coli [10] = test: Antibacterial activity against Escherichia coli NCTC 13216 after 18 hrs; type: functional; conditions: NCTC 13216, 18 h; in short: as §1
Escherichia coli [11] = test: Antibacterial activity against Escherichia coli OCC 122 after 18 hrs; type: functional; conditions: OCC 122, 18 h; in short: as §1
Escherichia hermannii = test: Antibacterial activity against Escherichia hermannii 33650 after 18 hrs; type: functional; conditions: Atlantibacter hermannii, 33650, 18 h; in short: as §1
Hafnia alvei = test: Antibacterial activity against Hafnia alvei 13337 after 18 hrs; type: functional; conditions: Hafnia alvei, 13337, 18 h; in short: as §1
Klebsiella aerogenes [12] = test: Antibacterial activity against Klebsiella aerogenes NCTC 8167 after 18 hrs; type: functional; conditions: NCTC 8167, 18 h; in short: as §1
Klebsiella pneumoniae [13] = test: Antibacterial activity against Klebsiella pneumoniae ATCC 10031 after 18 hrs; type: functional; conditions: ATCC 10031, 18 h; in short: as §1
Proteus mirabilis = test: Antibacterial activity against Proteus mirabilis ATCC 12453 after 18 hrs; type: functional; conditions: ATCC 12453, 18 h; in short: as §1
Proteus vulgaris = test: Antibacterial activity against Proteus vulgaris OCC 195 after 18 hrs; type: functional; conditions: OCC 195, 18 h; in short: as §1
Pseudomonas aeruginosa = test: Antibacterial activity against Pseudomonas aeruginosa ATCC 27853 after 18 hrs; type: functional; conditions: ATCC 27853, 18 h; in short: as §1
Klebsiella pneumoniae [14] = test: Antibacterial activity against Klebsiella pneumoniae ATCC 13883 after 18 hrs; type: functional; conditions: ATCC 13883, 18 h; in short: as §1
Citrobacter freundii [15] = test: Antibacterial activity against Citrobacter freundii 8090 after 18 hrs; type: functional; conditions: Citrobacter freundii, 8090, 18 h; in short: as §1
Serratia marcescens = test: Antibacterial activity against Serratia marcescens OCC 217 after 18 hrs; type: functional; conditions: OCC 217, 18 h; in short: as §1
Bacillus cereus = test: Antibacterial activity against Bacillus cereus ATCC 14579 after 18 hrs; type: functional; conditions: ATCC 14579, 18 h; in short: as §1
Bacillus subtilis = test: Antibacterial activity against Bacillus subtilis NCTC 10073 after 18 hrs; type: functional; conditions: NCTC 10073, 18 h; in short: as §1
Enterococcus faecalis [16] = test: Antibacterial activity against Enterococcus faecalis ATCC 29212 after 18 hrs; type: functional; conditions: ATCC 29212, 18 h; in short: as §1
Enterococcus faecalis [17] = test: Antibacterial activity against Enterococcus faecalis ATCC 33186 after 18 hrs; type: functional; conditions: ATCC 33186, 18 h; in short: as §1
Enterococcus faecium = test: Antibacterial activity against Enterococcus faecium ATCC 19434 after 18 hrs; type: functional; conditions: ATCC 19434, 18 h; in short: as §1

MIC (Aeromonas hydrophila): > 256 µg/mL | MIC (Citrobacter freundii [1]): 64 µg/mL (≈ 152 µM) | MIC (Cronobacter sakazakii): 128 µg/mL (≈ 304 µM) | MIC (Klebsiella aerogenes [2]): 128 µg/mL (≈ 304 µM) | MIC [3]: 16 µg/mL (≈ 37.9 µM) | MIC (Escherichia coli [4]): 8 to 32 µg/mL (≈ 19 to 75.9 µM) | MIC (Escherichia coli [5]): 8 to 32 µg/mL (≈ 19 to 75.9 µM) | MIC (Escherichia coli [6]): 8 to 32 µg/mL (≈ 19 to 75.9 µM) | MIC (Escherichia coli [7]): 8 to 32 µg/mL (≈ 19 to 75.9 µM) | MIC (Escherichia coli [8]): 8 to 32 µg/mL (≈ 19 to 75.9 µM) | MIC (Escherichia coli [9]): 8 to 32 µg/mL (≈ 19 to 75.9 µM) | MIC (Escherichia coli [10]): 8 to 32 µg/mL (≈ 19 to 75.9 µM) | MIC (Escherichia coli [11]): 8 to 32 µg/mL (≈ 19 to 75.9 µM) | MIC (Escherichia hermannii): 32 µg/mL (≈ 75.9 µM) | MIC (Hafnia alvei): 4 µg/mL (≈ 9.49 µM) | MIC (Klebsiella aerogenes [12]): 32 µg/mL (≈ 75.9 µM) | MIC (Klebsiella pneumoniae [13]): 4 µg/mL (≈ 9.49 µM) | MIC (Proteus mirabilis): 32 µg/mL (≈ 75.9 µM) | MIC (Proteus vulgaris): 128 µg/mL (≈ 304 µM) | MIC (Pseudomonas aeruginosa): > 256 µg/mL | MIC (Klebsiella pneumoniae [14]): 4 µg/mL (≈ 9.49 µM) | MIC (Citrobacter freundii [15]): 64 µg/mL (≈ 152 µM) | MIC (Serratia marcescens): > 256 µg/mL | MIC (Bacillus cereus): 128 µg/mL (≈ 304 µM) | MIC (Bacillus subtilis): 128 µg/mL (≈ 304 µM) | MIC (Enterococcus faecalis [16]): 256 µg/mL (≈ 607 µM) | MIC (Enterococcus faecalis [17]): 256 µg/mL (≈ 607 µM) | MIC (Enterococcus faecium): 256 µg/mL (≈ 607 µM)
Compound: O[C@@H]1[C@H](Oc2cc(Cl)ccc2Oc2ccc(Cl)cc2Cl)OC[C@@H](O)[C@H]1O
